Active and inactive are the calls of the source.
Experiments:
Cannabinoid receptor 2 [1] = target: T1, Cannabinoid receptor 2 (Homo sapiens, UniProt P34972); assay: Displacement of [3H]-CP55,940 from human CB2R expressed in CHO-K1 cell membranes incubated for 2 hrs by liquid scintillation spectrophotometry relative to CP55,940; conditions: Membrane
In short: (§1)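 Membranes from CHO-K1 cells stably expressing hCB1R or hCB2R (50 μg protein) incubated with 1 nM [3H]CP55,940 and compound (0.10 nM–10 μM) in Tris binding buffer with 0.1% BSA, pH 7.4, for 120 min at 37 °C. Bound ligand filtered on GF/B and counted by liquid scintillation. Nonspecific binding defined with 1 μM unlabelled CP55,940; three-parameter fit; n = 3 in duplicate.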

Cannabinoid receptor 2 [2] = target: T1, Cannabinoid receptor 2; assay: Agonist activity at human CB2 receptor expressed in CHO-K1 cells assessed as enhancement of beta arrestin-2 recruitment at 10 uM incubated for 90 mins by HitHunter chemiluminescence based assay relative to CP55,940; format: functional, cell-based
In short: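 PathHunter beta-arrestin2 recruitment in DiscoveRx CHO-K1 cells stably expressing hCB2R, seeded overnight in Opti-MEM with 1% FBS at 37 °C. Ligands (0.10 nM–10 μM) added for 90 min at 37 °C, then detection solution 60 min at room temperature and chemiluminescence read. Data expressed as % CP55,940 response and fitted by three-parameter nonlinear regression; n = 6 independent experiments in triplicate.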

Cannabinoid receptor 2 [3] = target: T1, Cannabinoid receptor 2; assay: Agonist activity at human CB2 receptor expressed in CHO-K1 cells assessed as enhancement of beta arrestin-2 recruitment incubated for 90 mins by […] chemiluminescence based assay; format: functional, cell-based
In short: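 PathHunter beta-arrestin2 recruitment in DiscoveRx CHO-K1 cells stably expressing hCB2R, seeded overnight in Opti-MEM with 1% FBS at 37 °C. Ligands (0.10 nM–10 μM) added for 90 min at 37 °C, then detection solution 60 min at room temperature and chemiluminescence read.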

Cannabinoid receptor 2 [4] = target: T1, Cannabinoid receptor 2; assay: Agonist activity at human CB2 receptor expressed in CHO-K1 cells assessed as inhibition of froskolin-stimulated cAMP accumulation incubated for 90 mins in presence of EC-21a by HitHunter chemiluminescence based assay; format: functional, cell-based
Cannabinoid receptor 1 [5] = target: T2, Cannabinoid receptor 1 (Homo sapiens, UniProt P21554); assay: Displacement of [3H]-CP55,940 from human CB1R expressed in CHO-K1 cell membranes assessed as inhibition constant incubated for 2 hrs by liquid scintillation spectrometry analysis; set-up: species or system Membrane
T2 sequence (P21554 whole entry): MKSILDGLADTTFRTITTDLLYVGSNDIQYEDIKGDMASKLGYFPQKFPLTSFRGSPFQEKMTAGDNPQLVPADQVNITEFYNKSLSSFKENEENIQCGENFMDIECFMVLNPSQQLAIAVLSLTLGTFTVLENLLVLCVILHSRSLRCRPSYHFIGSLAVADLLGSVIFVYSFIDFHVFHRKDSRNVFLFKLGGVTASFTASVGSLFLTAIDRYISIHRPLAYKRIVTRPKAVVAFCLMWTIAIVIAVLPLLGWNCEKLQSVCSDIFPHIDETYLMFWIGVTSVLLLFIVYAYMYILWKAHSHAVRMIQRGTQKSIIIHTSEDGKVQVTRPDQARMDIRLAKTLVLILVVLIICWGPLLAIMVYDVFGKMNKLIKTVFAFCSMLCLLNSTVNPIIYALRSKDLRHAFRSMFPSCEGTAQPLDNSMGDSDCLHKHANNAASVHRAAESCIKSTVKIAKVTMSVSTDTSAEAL

Cannabinoid receptor 1 [6] = target: T2, Cannabinoid receptor 1; assay: Displacement of [3H]-CP55,940 from human CB1R expressed in CHO-K1 cell membranes incubated for 2 hrs by liquid scintillation spectrometry relative to CP55,940; conditions: Membrane; in short: as §1
Cannabinoid receptor 2 [7] = target: T1, Cannabinoid receptor 2; assay: Agonist activity at human CB2 receptor expressed in CHO-K1 cells assessed as inhibition of froskolin-stimulated cAMP accumulation incubated for 90 mins by HitHunter chemiluminescence based assay; format: functional, cell-based
In short: (§2)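 HitHunter assay in DiscoveRx CHO-K1 hCB2R cells, seeded overnight in Opti-MEM with 1% FBS, then put in assay buffer. Cells cotreated at 37 °C for 90 min with 10 μM forskolin and ligand (0.10 nM–10 μM). cAMP antibody/detection solutions added for 60 min at room temperature, then solution A for 180 min, then chemiluminescence read.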

Cannabinoid receptor 2 [8] = target: T1, Cannabinoid receptor 2; assay: Agonist activity at human CB2 receptor expressed in CHO-K1 cells assessed as inhibition of froskolin-stimulated cAMP accumulation at 50 nM incubated for 90 mins in presence of EC-21a by HitHunter chemiluminescence based assay relative to CP55,940; format: functional, cell-based
Cannabinoid receptor 2 [9] = target: T1, Cannabinoid receptor 2; assay: Displacement of [3H]-CP55,940 from human CB2R expressed in CHO-K1 cell membranes assessed as inhibition constant incubated for 2 hrs by liquid scintillation spectrometry; set-up: species or system Membrane
Cannabinoid receptor 2 [10] = target: T1, Cannabinoid receptor 2; assay: Agonist activity at human CB2 receptor expressed in CHO-K1 cells assessed as inhibition of froskolin-stimulated cAMP accumulation incubated for 90 mins in presence of SR144528 by HitHunter chemiluminescence based assay; format: functional, cell-based
In short: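 Forskolin (10 μM)-stimulated cAMP HitHunter assay in CHO-K1 hCB2R cells, 90 min at 37 °C. Ligand at 0.1 nM–10 μM given at the same time as a fixed 100 nM SR144528. Data given as % CP55,940; three-parameter fit; 3–6 independent experiments in triplicate.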

Cannabinoid receptor 2 [11] = target: T1, Cannabinoid receptor 2; assay: Agonist activity at human CB2 receptor expressed in CHO-k1 cells assessed as inhibition of froskolin-stimulated cAMP accumulation at 5 nM incubated for 90 mins in presence of EC-21a by HitHunter chemiluminescence based assay relative to CP55,940; format: functional, cell-based
Cannabinoid receptor 2 [12] = target: T1, Cannabinoid receptor 2; assay: Agonist activity at human CB2 receptor expressed in CHO-K1 cells assessed as inhibition of froskolin-stimulated cAMP accumulation at 10 uM incubated for 90 mins by HitHunter chemiluminescence based assay relative to CP55,940; format: functional, cell-based
In short: as §2, with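 “read. Response given as % CP55,940; three-parameter fit; n = 6 in triplicate.” for “read.”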

BV-2 [13] = assay: Antiinflammatory activity in LPS-induced mouse microglial BV-2 cells assessed as increase in IL-10 release at 1 uM preincubated for 1 hr followed by LPS-stimulation and measured after 4 hrs by ELISA; format: functional, cell-based; conditions: time 5.0 hrs
In short: (§3)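 Murine BV2 microglia given 1 μM compound 1 h before LPS (5 μg/mL), then stimulated 4 h. IL-6 or IL-10 in the medium measured by ELISA (pg/mL). Where used, SR144528 (1 μM) added 15 min before agonist. n = 3 independent experiments in duplicate; one-way ANOVA with Tukey test.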

HMC3 [14] = assay: Antiinflammatory activity in LPS/TNFalpha-induced HMC3 cells assessed as decrease in IL-6 release at 1 uM pretreated with compound for 1 hr followed by LPS/TNFalpha stimulation and measured after 24 hrs by ELISA; format: functional, cell-based; conditions: Homo sapiens, time 25.0 hrs
In short: (§4)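 HMC3 human microglia in high-glucose DMEM with 10% FBS, pretreated 1 h with compound (100 nM–10 μM), then stimulated with LPS (10 μg/mL) plus TNFα (50 ng/mL) for 24 h. IL-6 or IL-10 in the medium measured by ELISA. SR144528 (1 μM) added 15 min before agonist where used; JWH133 served as positive control. n = 3 in duplicate; ANOVA with Tukey test.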

Mus musculus [15] = assay: Antinociceptive activity against oxaliplatin-induced neuropathic pain in po dosed CD-1 albino mouse assessed as decrease in neuropathic pain measured upto 75 min by cold plate assay; format: functional, organism-based; conditions: DDE = dose-dependent effect
In short: (§5)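 Male CD-1 mice (22–25 g) given oxaliplatin 2.4 mg/kg i.p. in 5% glucose on days 1–2, 5–9 and 12–14. On day 15 compound given orally at 1, 5 or 20 mg/kg in 1% carboxymethylcellulose. Cold plate held at 4 °C; latency to paw licking or lifting recorded (cut-off 60 s) at 15, 30, 45, 60 and 75 min. 16 mice per group over 2 experimental sets.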

BV-2 [16] = assay: Antiinflammatory activity in LPS-induced mouse microglial BV-2 cells assessed as decrease in IL-6 release at 1 uM preincubated for 1 hr followed by LPS-stimulation and measured after 4 hrs by ELISA; format: functional, cell-based; conditions: time 5.0 hrs; in short: as §3
Mus musculus [17] = assay: Antinociceptive activity against oxaliplatin-induced neuropathic pain in CD-1 albino mouse assessed as decrease in neuropathic pain at 20 mg/kg, po measured after 15 to 60 mins by cold plate assay; format: functional; set-up: scale not given: the % may be the effect or the level left; conditions: time 15-60 min; in short: as §5
[18] = Cytotoxicity against LPS/TNFalpha-induced HMC3 cells assessed as reduction in cell viability at 1 uM pretreated with compound for 1 hr followed by LPS/TNFalpha stimulation and measured after 24 hrs by MTT assay; format: toxicity, cell-based; conditions: human, hmc3, 25 h
In short: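 HMC3 microglial cells exposed to compound at 100 nM, 1 μM and 10 μM; viability read by MTT reduction. n = 3 independent experiments in triplicate; one-way ANOVA with Tukey test.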

HMC3 [19] = assay: Antiinflammatory activity in LPS/TNFalpha-induced HMC3 cells assessed as increase in IL-10 release at 1 uM pretreated with compound for 1 hr followed by LPS/TNFalpha stimulation and measured after 24 hrs by ELISA; format: functional, cell-based; conditions: Homo sapiens, time 25.0 hrs; in short: as §4

T1 sequence (P34972 whole entry): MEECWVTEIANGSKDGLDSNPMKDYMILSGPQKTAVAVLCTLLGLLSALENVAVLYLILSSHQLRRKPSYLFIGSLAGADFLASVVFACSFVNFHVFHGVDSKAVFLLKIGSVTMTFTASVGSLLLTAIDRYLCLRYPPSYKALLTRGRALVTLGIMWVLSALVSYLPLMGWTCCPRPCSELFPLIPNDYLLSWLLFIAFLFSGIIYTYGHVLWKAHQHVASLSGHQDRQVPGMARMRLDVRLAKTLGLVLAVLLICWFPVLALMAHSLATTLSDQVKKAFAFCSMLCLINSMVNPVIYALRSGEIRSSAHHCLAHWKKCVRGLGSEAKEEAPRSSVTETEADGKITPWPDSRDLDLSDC

SMILES | Emin (Cannabinoid receptor 2 [1]; filed as agonist) | Emax (Cannabinoid receptor 2 [2]; filed as agonist) | EC50 (Cannabinoid receptor 2 [3]) | Ki (Cannabinoid receptor 1 [5]) | Emin (Cannabinoid receptor 1 [6]; filed as agonist) | EC50 (Cannabinoid receptor 2 [7]) | Ki (Cannabinoid receptor 2 [9]) | Emax (Cannabinoid receptor 2 [12]) | also measured
Cc1nc(OCCCCCn2cc(CCCn3cc(Br)c(C)c(NC(=O)C4CCCCCC4)c3=O)nn2)c(C(=O)NC2CCCCCC2)cc1Br | 52% | 43% | > 10000 nM | > 10000 nM | 95% | 8 nM | 1.9 nM | 38% | Emax (Cannabinoid receptor 2 [4]): 20%; Emax (Cannabinoid receptor 2 [8]): 38%; Emax (Cannabinoid receptor 2 [10]): 39%; Emax (Cannabinoid receptor 2 [11]): 29%
Cc1c(Br)cn(CCCc2cn(CCCCCn3c(C)c(Br)cc(C(=O)NC4CCCCCC4)c3=O)nn2)c(=O)c1NC(=O)C1CCCCCC1 | 40% |  | > 10000 nM | > 10000 nM | 89% | 73 nM | 1.4 nM |  | Activity (BV-2 [13]): Active; Activity (HMC3 [14]): Active; Activity (Mus musculus [15]): Dde; Activity (BV-2 [16]): Active; Emax (Cannabinoid receptor 2 [2]): 30%; Activity (Mus musculus [17]): 100%; EC50 (Cannabinoid receptor 2 [4]): 2.2 nM; EC50 (Cannabinoid receptor 2 [8]): 8 nM; EC50 (Cannabinoid receptor 2 [10]): 61 nM; Activity [18]: Non-Toxic; Activity (HMC3 [19]): Active; Emax (Cannabinoid receptor 2 [12]; filed as agonist): 52%
Cc1c(Br)cc(C(=O)NC2CCCCCC2)c(=O)n1Cc1ccc(F)cc1 |  | 45% | 63 nM | 0.79 nM |  | 20 nM | 7 nM |  | Emin (Cannabinoid receptor 2 [1]): 13%; Emin (Cannabinoid receptor 1 [6]): 29%; Emax (Cannabinoid receptor 2 [12]; filed as agonist): 76%
Cc1c(Br)cn(Cc2ccc(F)cc2)c(=O)c1NC(=O)C1CCCCCC1 | 130% |  | > 10000 nM | > 10000 nM | 103% | > 10000 nM | 19 nM | 2.5% | Emax (Cannabinoid receptor 2 [2]): 1.4%
Cc1c(Br)cn(CCCc2cn(CCCn3c(C)c(Br)cc(C(=O)NC4CCCCCC4)c3=O)nn2)c(=O)c1NC(=O)C1CCCCCC1 |  | 46% | > 10000 nM |  |  | > 10000 nM |  | 21% | 
CCCCCCC(C)(C)c1ccc([C@@H]2C[C@H](O)CC[C@H]2CCCO)c(O)c1 |  |  |  |  |  |  |  |  | Emin (Cannabinoid receptor 2 [1]): 0%; Emin (Cannabinoid receptor 1 [6]): 0%
Cc1c(Br)cn(Cc2cn(CCCn3c(C)c(Br)cc(C(=O)NC4CCCCCC4)c3=O)nn2)c(=O)c1NC(=O)C1CCCCCC1 |  | 53% | 560 nM |  |  | > 10000 nM |  | 21% | 
Cc1c(Br)cn(Cc2cn(CCCCCn3c(C)c(Br)cc(C(=O)NC4CCCCCC4)c3=O)nn2)c(=O)c1NC(=O)C1CCCCCC1 |  | 41% | > 10000 nM |  |  | > 10000 nM |  | 22% | 
